From PubChem BioAssay
Many of the other results were omitted from the sample, so hits are more common in it than they were.
Avidin fluor: compound fluoresces at 488/530 nm on avidin beads. fluorescence (KMESF) at 10 µM. 220,000 tested, 0.38% active. compound fluorescence 488/530 nm, flow cytometry; stronger effect = higher value; in the data active means fluorescence above about 47
PKD1 kinase inh: inhibitors of human PKD1 kinase; AID 797; PKD1 kinase fluorescence polarization assay; 200,000 tested, 0.056% active; inhibition, % (test concentration not listed); Q15139
GSH bead fluor: GSH bead compound fluorescence profile | GSH beads flow cytometry, compound fluorescence 488/530 nm; stronger effect = higher value | fluorescence (KMESF) at 10 µM | 190,000 tested, 0.25% active | AID 1776; in the data active means fluorescence above about 89;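 further: glutathione beads carrying GST-tagged Bcl family fusion proteins plus one bare bead set; values are compound well signal with DMSO vehicle wells as background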
ABCG2 block: human ABCG2 inhibition, ABCB1 as counter-screen. inhibition, % at 6.6 µM. IgMXP3 cells, JC-1 efflux, flow cytometry. AID 1325. 190,000 tested, 0.1% active;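 active means inhibition above 80%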;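 further: 0% = DMSO and 100% = nicardipine control wells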
Target sequence (Q9UNQ0 whole entry, looked up): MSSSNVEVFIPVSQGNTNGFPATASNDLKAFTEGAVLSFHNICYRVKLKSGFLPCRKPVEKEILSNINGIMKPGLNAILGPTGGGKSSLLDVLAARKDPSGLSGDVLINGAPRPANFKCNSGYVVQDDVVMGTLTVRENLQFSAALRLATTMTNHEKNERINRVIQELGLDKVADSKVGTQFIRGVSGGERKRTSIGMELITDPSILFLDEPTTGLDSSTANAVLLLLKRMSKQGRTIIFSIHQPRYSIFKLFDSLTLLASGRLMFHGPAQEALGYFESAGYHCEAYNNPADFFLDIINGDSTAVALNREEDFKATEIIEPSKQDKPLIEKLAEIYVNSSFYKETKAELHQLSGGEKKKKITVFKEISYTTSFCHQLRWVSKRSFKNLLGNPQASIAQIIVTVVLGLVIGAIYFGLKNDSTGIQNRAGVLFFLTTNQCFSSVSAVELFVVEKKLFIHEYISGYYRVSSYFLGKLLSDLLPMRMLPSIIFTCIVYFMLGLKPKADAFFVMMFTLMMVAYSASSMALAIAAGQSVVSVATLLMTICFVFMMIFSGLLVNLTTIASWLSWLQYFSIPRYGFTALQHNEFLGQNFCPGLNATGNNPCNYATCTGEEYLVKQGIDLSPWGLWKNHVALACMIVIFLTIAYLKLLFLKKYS
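material = IgMXP3 (ABCG2) plus far-red-tagged CCRF-Adr (ABCB1) cells | amount = 3 million cells/mL, equal mix of both lines | also added = JC-1 transporter substrate | dosing = one concentration, 6.6 µM final | schedule = 10 min at 25 °C | measured by = flow cytometric JC-1 green MFI at 530 nm | read-out basis = percent efflux inhibition, scaled nicardipine 100% to DMSO 0%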
ABCB1 inh: blocks JC-1 efflux by human ABCB1 transporter; inhibition, % at 6.6 µM; AID 1326; P08183; CCRF-Adr cells, flow cytometry; 190,000 tested, 0.067% active; in the data active means inhibition above about 40%;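 further: 0% = vehicle and 100% = reference inhibitor; higher value means more JC-1 retained so stronger ABCB1 efflux block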
Lmaj promast: Leishmania major promastigote growth inhibition. Leishmania major promastigotes, resazurin fluorescence viability. inhibition, % at 10 µM. 200,000 tested, 9% active. AID 1063;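 further: promastigotes grown with compound for 44 hours at 28 °C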
* hit, by the source's call; . = no result given. Unless noted, no stated cut-off is given here; in the data, active means inhibition above about 50%; inactive means the rest.

SMILES	Avidin fluor	PKD1 kinase inh	GSH bead fluor	ABCG2 block	ABCB1 inh	Lmaj promast
COc1ccc(-c2nnc(SCC(=O)Nc3ccc(C)cc3)n2C)cc1	9	21.3	17	6.8	0.7	-1.1
Cc1ccc2c(C)nc(SC(C(=O)c3ccccc3)c3ccccc3)nc2c1 (configuration not stated)	4	-0.6	9	-4.0	-0.6	16.9
CSc1cccc(NC(=S)N(Cc2ccc(C)cc2)Cc2ccccn2)c1	11	5.3	11	-0.3	0.1	97.4*
C=CCn1c(C)csc1=Nc1ccc(C(=O)O)cc1	10	-0.4	13	-1.5	0.2	8.0
O=C(NCCSCc1ccco1)c1ccc(CN2CCOCC2)cc1	4	-0.9	39	0.8	0.2	2.9
CCCn1c(CNc2ccccc2O)nc2ccccc21	28	-8.0	25	32.8	0.8	81.6*
C1CCC(n2nnnc2CN2CCN(C3CCCC3)CC2)CC1	26	-8.2	21	-10.3	-0.1	89.6*
Cn1c(N)c(N2CCCCC2)c(=O)n(CC(=O)Nc2ccc(Cl)c(Cl)c2)c1=O	13	-1.8	23	5.2	-0.4	3.5
CCCNC(=O)c1cc(OC)c(OC)cc1[N+](=O)[O-]	11	-7.7	35	4.5	0.8	-5.2
Cc1nnc(SCc2cc(=O)oc3ccc4ccccc4c23)n1Cc1ccccc1	13	6.0	12	0.4	0.1	-0.5
COCCn1c(SCC(=O)NCc2ccco2)nnc1-c1c[nH]c2ccccc12	7	-11.9	27	0.4	0.2	-7.2
COC(=O)c1ccc(CN2CCN(CCC(C)C)C(CCO)C2)cc1 (configuration not stated)	10	1.2	14	1.4	0.3	62.0*
COc1ccc(/C=N/NC(=S)Nc2ccccc2[N+](=O)[O-])cc1O	11	-6.1	4	10.6	6.4	56.8*
Cc1cc(Br)ccc1NC(=O)CNC(=O)Cn1ncc(Cl)c(Cl)c1=O	6	5.4	21	-1.1	-0.3	7.6
c1ccc(CCCCNCC2COc3ccccc3O2)cc1 (configuration not stated)	9	2.8	15	5.5	1.4	86.8*
Cc1ccccc1-c1nc(CN2CCCC(C(=O)NCc3cccnc3)C2)c(C)o1 (configuration not stated)	11	-5.9	17	5.0	0.8	4.7
CO/N=C(/CS(=O)(=O)c1ccc(C)cc1)c1ccc(OC)cc1	10	-2.9	24	1.7	0.8	80.0*
O=C(O)CNC(=O)/C(=C\c1cccc([N+](=O)[O-])c1)NC(=O)c1ccco1	7	.	.	.	.	.
CCOc1ccc(C2/C(=C(\O)c3cccc(OC)c3)C(=O)C(=O)N2c2ccccn2)cc1OC (configuration not stated)	6	.	.	.	.	.
NC(=O)/C=C\C(=O)Nc1cccc(C(F)(F)F)c1	6	3.7	27	7.7	0.7	95.8*
CC(C)CNC(=O)c1ccc(NC(=O)c2cccs2)cc1	13	-9.9	5	8.8	0.0	52.4*
O=C(CC12CC3CC(C1)CC(CC(=O)N1CCCC1)(C3)C2)N1CCCC1	15	-5.0	13	1.1	0.4	-11.7
CCOC(=O)/C(C#N)=C/c1ccc(OCC(=O)Nc2ccc(C)c(C)c2)c(OC)c1	10	3.4	23	1.6	0.3	51.7*
O=C(N/N=C/c1ccc(-c2cccc([N+](=O)[O-])c2)o1)c1ccc([N+](=O)[O-])cc1	9	-7.4	13	-2.1	-0.5	64.0*
CCC(=O)N1CCN(c2ccc(NC(=S)NC(=O)c3ccc(OC)c([N+](=O)[O-])c3)cc2)CC1	6	-4.2	16	-0.6	0.2	53.5*
SMILES	Avidin fluor	PKD1 kinase inh	GSH bead fluor	ABCG2 block	ABCB1 inh	Lmaj promast
CC(C)=CCC(C)(C)C1OCCN1C(=O)Nc1ccccc1 (configuration not stated)	8	-10.8	258*	2.0	0.5	11.9
COc1ccc(NC(=S)NC(=O)c2ccccc2Cl)cc1	10	3.7	12	14.0	-0.1	5.5
Oc1c(CN2CCCCC2)cc(COCc2ccccc2)c2cccnc12	6	-7.5	35	2.2	1.1	100.5*
CC(C)(C)OC(=O)N1CCN(C(=O)Nc2ccc3c(c2)OCCO3)CC1	35	-6.4	21	1.0	0.1	-2.2
O=[N+]([O-])c1ccc(N/N=C/c2sc(N3CCOCC3)nc2-c2ccccc2)c(S(=O)(=O)Nc2ccc(Cl)cc2)c1	20	16.1	24	4.5	20.5	65.7*
NC(=O)c1oc2ccccc2c1NC(=O)c1ccco1	21	13.8	13	5.7	0.1	-12.0
CCN(CC)S(=O)(=O)c1cc(NC(=O)c2n[nH]c(=O)c3ccccc23)ccc1C	13	-1.7	11	6.6	0.8	66.0*
CCc1cc(=O)oc2cc(OC(C)=O)cc(OC(C)=O)c12	21	17.2	20	3.4	0.1	55.8*
Cc1ccc(NC(=O)C2(c3ccccc3)CC2(Cl)Cl)cc1C (configuration not stated)	14	8.3	30	0.9	0.3	67.4*
CCN=C1SC(CC(N)=O)C(=O)N1CC (configuration not stated)	9	0.4	14	7.5	1.2	-5.0
CCCCCCn1c(SCCCC)nc2c1c(=O)[nH]c(=O)n2C	4	-2.1	22	2.6	0.5	12.8
CCCn1nc(C(=O)Nc2nc3ccccc3[nH]2)c2ccccc2c1=O	9	-6.3	4	20.1	3.4	93.2*
Cc1ccc(N2CCC(N3CCN(C4CCCCC4)C(CCO)C3)CC2)cc1 (configuration not stated)	3	-9.6	10	1.9	0.6	53.5*
N/C(=N\c1nc2ccccc2o1)NC(=O)c1ccccc1Br	7	.	.	.	.	.
Cc1cccc(NC(=O)C2(c3ccccc3)CC2(Cl)Cl)c1 (configuration not stated)	12	-13.3	13	2.1	0.3	14.9
CCNC(=S)Nc1cc(OCC)c(N2CCOCC2)cc1OCC	19	-12.3	5	-0.6	-0.4	63.7*
COc1ccc([N+](=O)[O-])cc1NC(=O)Cc1ccc(C)cc1	6	-4.7	9	16.3	.	57.8*
CN1C(=O)c2ccc(NC(=S)NC(=O)C(C)(C)C)cc2C1=O	11	-2.1	10	40.9	0.9	-1.1
Cc1ccc(-c2csc3ncnc(SCC(=O)Nc4nnc(C)s4)c23)cc1	16	-4.8	26	0.2	-2.7	-7.2
O=C(N/N=C/c1ccc([N+](=O)[O-])o1)c1cn(-c2ccccc2)nc1-c1ccc(Cl)cc1	9	2.2	18	-1.1	-0.1	75.6*
CCOc1ccccc1NC(=O)C(OC(=O)c1ccccc1O)c1ccccc1 (configuration not stated)	7	-9.6	10	21.6	0.6	6.4
CC(Sc1ccc2c(c1)OCCO2)C(=O)Nc1ccc2c(c1)OCO2 (configuration not stated)	5	7.9	48	4.7	1.0	-2.3
